In ChEMBL document CHEMBL3232930, “One-pot, four-component synthesis of novel cytotoxic agents 1-(5-aryl-1,3,4-oxadiazol-2-yl)-1-(1H-pyrrol-2-yl)methanamines” (Eur J Med Chem, 2014):

What was measured:
[1] = system: A549; experiment: Cytotoxicity against human A549 cells assessed as reduction in cell viability after 24 hrs by MTT assay; type: functional, cell-based; settings: A549, 24 h
Outline: (§1)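 15,000 exponential-phase cells per well were seeded and incubated 24 h, then exposed to a range of test concentrations. Medium alone served as the negative control and doxorubicin as the positive control. MTT (5 mg/mL stock) was added for a further 4 h, and the formazan was dissolved in DMSO. Percent inhibition versus control was calculated, and IC50 was taken from the dose–inhibition curve. Each experiment was run three times.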

[2] = Cytotoxicity against human HT1080 cells assessed as reduction in cell viability after 24 hrs by MTT assay; type: functional, cell-based; settings: HT-1080, 24 h; outline: as §1
[3] = system: MCF7; experiment: Cytotoxicity against human MCF7 cells assessed as reduction in cell viability after 24 hrs by MTT assay; type: functional, cell-based; settings: MCF7, 24 h; outline: as §1
[4] = system: MCF7; experiment: Ratio of doxorubicin IC50 to compound IC50 for human MCF7 cells assessed as reduction in cell viability after 24 hrs by MTT assay; type: functional
[5] = system: HT-29; experiment: Cytotoxicity against human HT-29 cells assessed as reduction in cell viability after 24 hrs by MTT assay; type: functional, cell-based; settings: HT-29, 24 h; outline: as §1

SMILES	IC50 [1]	IC50 [2]	IC50 [3]	Ratio IC50 [4]	IC50 [5]
Cc1ccc(CNC(c2ccc[nH]2)c2nnc(-c3ccc(Br)cc3)o2)cc1 (stereo not drawn)	53.9 µM	51.9 µM	4.3 µM	4	49.5 µM
Clc1ccc(-c2nnc(C(NCc3ccccc3)c3ccc[nH]3)o2)cc1 (stereo not drawn)	73.8 µM	41 µM	46.2 µM		54.5 µM
c1ccc(CNC(c2ccc[nH]2)c2nnc(-c3ccccc3)o2)cc1 (stereo not drawn)	187 µM	231 µM	216 µM		198 µM
Fc1cc(-c2nnc(C(NCc3ccccc3)c3ccc[nH]3)o2)c(Cl)cc1Cl (stereo not drawn)	27.5 µM	25.6 µM	21.7 µM		20 µM
Clc1ccc(CNC(c2ccc[nH]2)c2nnc(-c3ccc(Br)cc3)o2)cc1Cl (stereo not drawn)	17.3 µM	45.3 µM	31 µM		20 µM
COc1ccc(CNC(c2ccc[nH]2)c2nnc(-c3ccccc3)o2)cc1 (stereo not drawn)	278 µM	175 µM	142 µM		286 µM
COc1ccc(-c2nnc(C(NCc3ccc(F)cc3)c3ccc[nH]3)o2)cc1 (stereo not drawn)	52.8 µM	14.7 µM	28.9 µM		39.4 µM
COc1ccc(CNC(c2ccc[nH]2)c2nnc(-c3cccc(Cl)c3)o2)cc1 (stereo not drawn)	77.5 µM	84.6 µM	41.7 µM		95.6 µM
Clc1cccc(-c2nnc(C(NCc3ccccc3)c3ccc[nH]3)o2)c1 (stereo not drawn)	62.2 µM	41.1 µM	56.7 µM		48.3 µM
Cc1ccc(-c2nnc(C(NCc3ccccc3)c3ccc[nH]3)o2)cc1 (stereo not drawn)	744 µM	909 µM	1120 µM		249 µM
Cc1cccc(-c2nnc(C(NCc3ccccc3)c3ccc[nH]3)o2)c1 (stereo not drawn)	430 µM	311 µM	480 µM		202 µM
COc1ccccc1CNC(c1ccc[nH]1)c1nnc(-c2ccccc2)o1 (stereo not drawn)	362 µM	278 µM	441 µM		392 µM
Clc1ccc(-c2nnc(C(NCc3ccccc3)c3ccc[nH]3)o2)cc1Cl (stereo not drawn)	25.5 µM	15.2 µM	13.9 µM		41.7 µM
COc1cccc2c1C(=O)c1c(O)c3c(c(O)c1C2=O)C[C@@](O)(C(=O)CO)C[C@@H]3O[C@H]1C[C@H](N)[C@H](O)[C@H](C)O1 [DOXORUBICIN]	13.6 µM	15.4 µM	16.9 µM		16 µM
Clc1cccc(-c2nnc(C(NCc3ccc(Cl)c(Cl)c3)c3ccc[nH]3)o2)c1 (stereo not drawn)	13.3 µM	25.1 µM	19 µM		18 µM
Brc1ccc(-c2nnc(C(NCc3ccccc3)c3ccc[nH]3)o2)cc1 (stereo not drawn)	87.2 µM	70.6 µM	96.6 µM		58.3 µM
COc1ccc(-c2nnc(C(NCc3ccccc3)c3ccc[nH]3)o2)c(OC)c1 (stereo not drawn)	296 µM	418 µM	471 µM		392 µM
COc1ccc(-c2nnc(C(NCc3ccccc3)c3ccc[nH]3)o2)cc1 (stereo not drawn)	326 µM	170 µM	460 µM		344 µM
